The values that follow come from ChEMBL document CHEMBL1177857, “Functionalized aurones as inducers of NAD(P)H:quinone oxidoreductase 1 that activate AhR/XRE and Nrf2/ARE signaling pathways: synthesis, evaluation and SAR” (Eur J Med Chem, 2010).

Activity calls are given as the source filed them. The calls are words filed in the database; no cut-off is given here.

Sequence of NAD(P)H dehydrogenase [quinone] 1 (Homo sapiens) (P15559 whole entry): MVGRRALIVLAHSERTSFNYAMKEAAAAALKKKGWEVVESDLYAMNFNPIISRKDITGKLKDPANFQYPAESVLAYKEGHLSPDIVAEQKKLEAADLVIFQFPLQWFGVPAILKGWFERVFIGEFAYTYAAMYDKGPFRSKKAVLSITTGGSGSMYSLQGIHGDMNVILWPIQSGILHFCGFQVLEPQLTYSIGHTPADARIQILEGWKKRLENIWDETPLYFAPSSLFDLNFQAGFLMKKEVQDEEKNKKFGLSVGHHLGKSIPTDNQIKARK

The first series concerns the target NAD(P)H dehydrogenase [quinone] 1 (Homo sapiens) (UniProt P15559). Put plainly: Induction of […] NQO1 activity in mutant mouse BPrc1 cells assessed as concentration require for 2 fold induction after 48 hrs. The format is cell-based.
Settings: not given
The gist of the method:
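Mutant Hepa1c1c7 line (Bp^rc1, defective Ah-receptor pathway) seeded at 10⁴ cells/well for 24 h, then exposed to compound for 48 h; final DMSO ≤0.5%. Cells lysed with 0.8% digitonin/2 mM EDTA. NQO1 read by menadione-driven MTT reduction (NADP, glucose-6-phosphate regenerating system, FAD, pH 7.4), stopped after 5 min with dicoumarol, A590. Activity taken relative to blank and control wells; CD = concentration doubling basal activity; mean ± SD of 3 determinations.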
`O=c1cc(-c2ccccc2)oc2ccc3ccccc3c12`: the outcome was inactive.

Test system in a further series: not listed separately
Put plainly: Induction of NQO1 activity in mouse Hepa-1c1c7 cells at 1 uM after 48 hrs relative to control.
Settings: not given
Compound `COc1cc(OC)c2c(c1)O/C(=C\c1ccc(F)cc1)C2=O` came in with a fold change (FC) of 2.16.

`COc1cc(OC)c2c(c1)O/C(=C\c1ccccc1F)C2=O`: the fold change (FC) is 2.6.

The next series deals with Hepa-1c1c7. Description: Induction of TrxR activity in mouse Hepa-1c1c7 cells at 10 uM after 24 hrs. The format is cell-based.
Settings: not given
The procedure, abridged: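 Hepa1c1c7 cells treated with compound at 10 µM for 24 h. Digitonin/EDTA lysate (25 µg) incubated 20 min at 37 °C with 85 mM HEPES pH 7.6, 0.3 mM insulin, 660 µM NADPH, 2.5 mM EDTA and 5 µM human thioredoxin. Reaction quenched with DTNB in guanidine; A412 read, minus no-thioredoxin background. Fold versus control, mean ± SEM, n = 3.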
For the compound `O=C1/C(=C/c2ccccc2O)Oc2ccccc21`, the result was inactive.

Consider `COc1cc(OC)c2c(c1)OC(Cc1ccccc1O)C2=O` (configuration not stated), for which the outcome was inactive.

A further series concerns Hepa-1c1c7. Description: Increase of Nrf2 protein level in mouse Hepa-1c1c7 cells at 10 uM for 6 hrs Western blotting relative to control. The format is functional, cell-based.
Settings: not given
The gist of the method:
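Hepa1c1c7 cells exposed to compound at 10 µM for 6 h, with MG132 (25 µM) as reference. Lysates made in digitonin/EDTA with protease inhibitors; 50 µg protein run on 15% SDS-PAGE, blotted to nitrocellulose and probed for Nrf2 with β-actin loading control. Bands quantified by densitometry against untreated control, 3 experiments, independent t-test.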
As for `O=C1/C(=C/c2ccccc2O)Oc2cc(O)cc(O)c21`, the result was Active.

For `COc1cc(OC)c2c(c1)O/C(=C\c1ccccc1O)C2=O`, the result was Active.

Take `COc1cc(OC)c2c(c1)O/C(=C\c1ccccc1)C2=O`: the result was Active.

For a further series, the target named is T1, CYP1A1 (Mus musculus, UniProt P30561).
T1 sequence (P30561 whole entry): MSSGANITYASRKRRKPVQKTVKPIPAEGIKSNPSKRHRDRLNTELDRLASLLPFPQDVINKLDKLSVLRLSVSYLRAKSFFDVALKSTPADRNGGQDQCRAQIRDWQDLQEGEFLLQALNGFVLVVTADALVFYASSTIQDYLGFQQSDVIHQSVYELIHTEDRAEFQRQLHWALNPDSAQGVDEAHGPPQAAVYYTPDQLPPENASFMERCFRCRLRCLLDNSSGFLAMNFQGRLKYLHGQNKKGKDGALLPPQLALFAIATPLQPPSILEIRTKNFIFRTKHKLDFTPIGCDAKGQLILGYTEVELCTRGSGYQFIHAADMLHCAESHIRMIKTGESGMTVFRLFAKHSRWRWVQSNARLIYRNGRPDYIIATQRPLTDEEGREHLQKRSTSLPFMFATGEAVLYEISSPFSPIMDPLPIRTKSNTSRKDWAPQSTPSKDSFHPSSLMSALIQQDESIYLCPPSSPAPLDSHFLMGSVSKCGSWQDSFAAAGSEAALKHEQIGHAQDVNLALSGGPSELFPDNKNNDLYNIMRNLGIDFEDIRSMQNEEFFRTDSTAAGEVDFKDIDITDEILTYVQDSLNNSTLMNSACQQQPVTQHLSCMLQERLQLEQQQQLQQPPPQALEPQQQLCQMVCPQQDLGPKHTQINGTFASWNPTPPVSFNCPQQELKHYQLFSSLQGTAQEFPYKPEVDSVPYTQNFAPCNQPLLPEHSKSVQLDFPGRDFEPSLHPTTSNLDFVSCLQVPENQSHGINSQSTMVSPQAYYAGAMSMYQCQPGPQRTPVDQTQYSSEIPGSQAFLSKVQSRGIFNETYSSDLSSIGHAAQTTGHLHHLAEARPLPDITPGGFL
Put plainly: Induction of Ah receptor in mouse Hepa-1c1c7 cells assessed as induction of CYP1A1 activity at 25 uM after 48 hrs by EROD assay relative to control. The format is cell-based. The following applies: probe ethoxyresorufin (EROD), read-out: FC. The procedure, abridged: (§1)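 Hepa1c1c7 cells at 10⁴/well grown 24 h, then given compound at one fixed concentration for 48 h. After a PBS wash, cells incubated 40 min at 37 °C with 5 µM 7-ethoxyresorufin plus 2 mM salicylamide. Resorufin fluorescence read at ex 530/em 590 nm. Fold induction = (F cells+compound − F blank)/(F control − F blank); mean ± SD, n = 3.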
For the compound `COc1cc(OC)c2c(c1)OC(=O)/C2=C\c1ccccc1`, the fold induction at 48 h, 25 µM turned out to be 1.04.

Consider `O=C1/C(=C/c2ccccc2O)Oc2cc(O)ccc21`, for which the fold induction at 48 h, 25 µM was 1.07.

In a further series the test system is Hepa-1c1c7. Put plainly: Induction of human NQO1 gene expression in mouse Hepa-1c1c7 cells co-transfected with pGL3-ARE at 10 to 25 uM after 24 hrs by luciferase reporter gene assay. The format is functional, cell-based.
Settings: not given
The procedure, abridged: (§2)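 Hepa1c1c7 cells at about 50% confluency co-transfected with pGL3-ARE firefly luciferase (human NQO1 ARE) and pRL-CMV Renilla as transfection control. After 24 h, cells exposed to compound (10 or 25 µM). Dual luciferase read-out expressed as fold over control; mean ± SD of 3 independent transfections, t-test.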
Take `O=C1/C(=C/c2ccccc2O)Oc2ccccc21`: the result was inactive.

Consider `COc1cc(OC)c2c(c1)OC(Cc1ccccc1O)C2=O` (configuration not stated), for which the outcome was inactive.

`O=C1/C(=C/c2ccccc2O)Oc2cc(O)cc(O)c21`: the outcome was Active.

`COc1cc(OC)c2c(c1)O/C(=C\c1ccccc1O)C2=O`: the result was Active.

In the case of `COc1cc(OC)c2c(c1)O/C(=C\c1ccccc1)C2=O`, the outcome was Active.

Test system in a further series: not listed separately
Description: Cytotoxicity against mouse Hepa-1c1c7 cells assessed as cell survival at 25 uM after 48 hrs by MTT assay. The note with it: read-out: Activity. The format is cell-based. The procedure, abridged: (§3)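 MTT (0.5 mg/ml) added for 3 h at 37 °C, formazan dissolved in DMSO and read at 590 nm. Survival (%) = (A treated − A blank)/(A untreated − A blank) × 100.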
A general note: Formazan colour is commonly taken as a measure of viable cells.
For `COc1cc(OC)c2c(c1)OC(=O)/C2=C\c1ccccc1`, the viability at 48 h, 25 µM turned out to be 96%.

For `O=C1/C(=C/c2ccccc2O)Oc2cc(O)ccc21`, the viability at 48 h, 25 µM was found to be 102%.

Consider `O=C1/C(=C/c2ccccc2O)Oc2ccccc21`, for which the viability at 48 h, 25 µM was determined as 102%.

The next series concerns the target T1, CYP1A1. Description: Induction of Ah receptor in mouse Hepa-1c1c7 cells assessed as induction of CYP1A1 activity at 10 uM after 48 hrs by EROD assay relative to control. It counts as cell-based. The note with it: probe ethoxyresorufin (EROD), read-out: FC. The gist of the method: as §1
As to `O=C1/C(=C/c2ccccc2O)Oc2cc(O)cc(O)c21`, the fold induction at 48 h, 10 µM is 1.1.

`COc1cc(OC)c2c(c1)O/C(=C\c1ccccc1O)C2=O`: the fold induction at 48 h, 10 µM turned out to be 1.87.

As to `COc1cc(OC)c2c(c1)O/C(=C\c1ccccc1)C2=O`, the fold induction at 48 h, 10 µM is 2.04.

Test system in another series: not listed separately
Description: Cytotoxicity against mouse Hepa-1c1c7 cells assessed as cell survival at 5 uM after 48 hrs by MTT assay. It counts as cell-based. The note with it: read-out: Activity. The gist of the method: as §3
As to `COc1cc(OC)c2c(c1)OC(=O)/C2=C\c1ccccc1`, the viability at 48 h, 5 µM was 100%.

Consider `O=C1/C(=C/c2ccccc2O)Oc2cc(O)ccc21`, for which the viability at 48 h, 5 µM amounted to 113%.

Regarding `O=C1/C(=C/c2ccccc2O)Oc2ccccc21`, the viability at 48 h, 5 µM was found to be 110%.

With `COc1cc(OC)c2c(c1)OC(Cc1ccccc1O)C2=O` (configuration not stated), the viability at 48 h, 5 µM stood at 102%.

As to `O=C1/C(=C/c2ccccc2O)Oc2cc(O)cc(O)c21`, the viability at 48 h, 5 µM was 102%.

With `COc1cc(OC)c2c(c1)O/C(=C\c1ccc(F)cc1)C2=O`, the viability at 48 h, 5 µM amounted to 93%.

For `COc1cc(OC)c2c(c1)O/C(=C\c1ccccc1O)C2=O`, the viability at 48 h, 5 µM turned out to be 102%.

With `COc1cc(OC)c2c(c1)O/C(=C\c1ccccc1)C2=O`, the viability at 48 h, 5 µM came to 93%.

Turning to `COc1cc(OC)c2c(c1)O/C(=C\c1ccccc1F)C2=O`, the viability at 48 h, 5 µM came out at 66%.

Test system in the next series: not listed separately
Put plainly: Induction of NQO1 activity in mouse Hepa-1c1c7 cells at 25 uM after 48 hrs relative to control.
Settings: not given
With `COc1cc(OC)c2c(c1)OC(=O)/C2=C\c1ccccc1`, the fold change (FC) was 2.1.

The compound `O=C1/C(=C/c2ccccc2O)Oc2cc(O)ccc21` displayed a fold change (FC) of 2.11.

`O=C1/C(=C/c2ccccc2O)Oc2ccccc21`: the fold change (FC) was determined as 1.61.

In a further series the test system is Hepa-1c1c7. Put plainly: Induction of human NQO1 gene expression in mouse Hepa-1c1c7 cells co-transfected with pGL3-ARE at 25 uM after 24 hrs by luciferase reporter gene assay.
Settings: not given
It counts as functional, cell-based. The gist of the method: as §2
(Reporter assays use an easily measured gene product as a stand-in for the process of interest.)
In the case of `O=C1/C(=C/c2ccccc2O)Oc2cc(O)cc(O)c21`, the outcome was Active.

Test system in another series: not listed separately
Description: Induction of NQO1 activity in mouse Hepa-1c1c7 cells at 5 uM after 48 hrs relative to control.
Settings: not given
For `COc1cc(OC)c2c(c1)OC(=O)/C2=C\c1ccccc1`, the fold change (FC) came to 1.43.

As for `O=C1/C(=C/c2ccccc2O)Oc2cc(O)ccc21`, the fold change (FC) amounted to 1.45.

Compound `O=C1/C(=C/c2ccccc2O)Oc2ccccc21` came in with a fold change (FC) of 1.41.

Regarding `COc1cc(OC)c2c(c1)OC(Cc1ccccc1O)C2=O` (configuration not stated), the fold change (FC) turned out to be 1.55.

Regarding `O=C1/C(=C/c2ccccc2O)Oc2cc(O)cc(O)c21`, the fold change (FC) was 2.92.

`COc1cc(OC)c2c(c1)O/C(=C\c1ccccc1O)C2=O` had a fold change (FC) of 5.28.

`COc1cc(OC)c2c(c1)O/C(=C\c1ccccc1)C2=O`: the fold change (FC) was 7.7.

Test system in the next series: not listed separately
Description: Upregulation of TrxR protein expression in mouse Hepa-1c1c7 cells at 10 uM after 24 hrs by Western blotting relative to control. It counts as functional, cell-based.
Settings: not given
The procedure, abridged: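 Hepa1c1c7 cells exposed to compound at 10 µM for 24 h. Digitonin/EDTA lysates (50 µg protein) separated on 15% SDS-PAGE, blotted to nitrocellulose and probed with anti-TrxR antibody. Band intensity compared with untreated control; representative of 3 experiments.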
(In western blotting, separated proteins are transferred to a membrane and probed.)
In the case of `COc1cc(OC)c2c(c1)O/C(=C\c1ccccc1O)C2=O`, the result was Active.

Consider `COc1cc(OC)c2c(c1)O/C(=C\c1ccccc1)C2=O`, for which the result was Active.

The next series addresses T1, CYP1A1. Put plainly: Induction of Ah receptor in mouse Hepa-1c1c7 cells assessed as induction of CYP1A1 activity at 5 uM after 48 hrs by EROD assay relative to control. The format is cell-based. The following applies: probe ethoxyresorufin (EROD), read-out: FC. The gist of the method: as §1
As for `O=C1/C(=C/c2ccccc2O)Oc2ccccc21`, the fold induction at 48 h, 5 µM was 1.4.

Test system in the next series: not listed separately
Put plainly: Transcriptional activation of Nrf2/ARE signaling pathway in mouse Hepa-1c1c7 cells assessed as increase in cellular GSH level at 10 uM after 24 hrs by Ellman's method. It counts as functional, cell-based.
Settings: not given
The gist of the method:
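Hepa1c1c7 cells at 10⁶/plate grown 24 h, then given compound at 10 µM final for 24 h. Pellets extracted with 3% sulfosalicylic acid. Total GSH measured by DTNB recycling (0.6 mM DTNB, 0.2 mM NADPH, GSH reductase) as ΔA412 over 5 min against a GSH standard curve. Values normalized to Bradford protein from a parallel plate; mean ± SEM, n = 3.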
With `O=C1/C(=C/c2ccccc2O)Oc2cc(O)cc(O)c21`, the result was Active.

Turning to `COc1cc(OC)c2c(c1)O/C(=C\c1ccccc1O)C2=O`, the result was Active.

Regarding `COc1cc(OC)c2c(c1)O/C(=C\c1ccccc1)C2=O`, the outcome was Active.
